Legend:
Trypanosoma brucei = assay: ST_JUDE: Cytotoxicity using luciferase to measure ATP as an indicator of the viability of Trypanosoma brucei; type: functional, organism-based
Plasmodium falciparum [1] = assay: ST_JUDE: Plasmodium falciparum 3D7 EC50 (uM) as measured by SYBR green dye; type: functional, organism-based
[2] = ST_JUDE: Cytotoxicity using luciferase to measure ATP as an indicator of the viability of human Burkitt''s lymphoma lymphoblast cells (Raji); type: toxicity, cell-based
Plasmodium falciparum [3] = assay: ST_JUDE: Cytotoxicity against Plasmodium falciparum W2; type: functional, organism-based
Plasmodium falciparum [4] = assay: ST_JUDE: Cytotoxicity against Plasmodium falciparum K1; type: functional, organism-based
Summary of the method: (§1)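 Asexual P. falciparum grown in human erythrocytes, exposed to compounds for 72 h, and growth read as the DNA quantity in treated versus control cultures. Dose-response run at 12 concentrations from 10 μM to 5 nM.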

Leishmania major = assay: ST_JUDE: Cytotoxicity using Alamar Blue to measure viability of Leishmania major; type: functional, organism-based
Summary of the method: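 L. major promastigotes; drug susceptibility read with Alamar Blue.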

[5] = ST_JUDE: Cytotoxicity using luciferase to measure ATP as an indicator of the viability of human foreskin fibroblast cells (BJ); type: toxicity, cell-based
[6] = ST_JUDE: Cytotoxicity using luciferase to measure ATP as an indicator of the viability of human epithelial embryonic kidney cells (HEK293); type: toxicity, cell-based
Toxoplasma gondii = assay: ST_JUDE: Growth inhibition of to Toxoplasma gondii, in human U-2OS cells, as measured by luciferase.; type: functional, organism-based; settings: RH, U2OS
Summary of the method: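 T. gondii parasites engineered to express luciferase; drug sensitivity read by luminescence.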

[7] = ST_JUDE: Cytotoxicity using luciferase to measure ATP as an indicator of the viability of human epithelial hepatocellular carcinoma cells (HepG2); type: toxicity, cell-based
Plasmodium falciparum [8] = assay: ST_JUDE: Cytotoxicity against Plasmodium falciparum Dd2; type: functional, organism-based
Plasmodium falciparum [9] = assay: ST_JUDE: Cytotoxicity against Plasmodium falciparum 3D7; type: functional, organism-based; summary of the method: as §1
Plasmodium falciparum [10] = assay: ST_JUDE: Cytotoxicity against Plasmodium falciparum D10 transfected with yeast DHOD; type: functional, organism-based
Plasmodium falciparum [11] = assay: ST_JUDE: Cytotoxicity against Plasmodium falciparum SB-A6; type: functional, organism-based
Plasmodium falciparum [12] = assay: ST_JUDE: Cytotoxicity against Plasmodium falciparum V1/S; type: functional, organism-based
Plasmodium falciparum [13] = assay: ST_JUDE: Plasmodium falciparum K1 EC50 (uM) as measured by SYBR green dye; type: functional, organism-based

SMILES: COc1ccc(NC(=O)C2c3ccccc3C(=O)N(CC(C)C)C2c2cccs2)cc1OC (centres undefined)
- EC50 (Trypanosoma brucei): 6930 nM
- EC50 (Plasmodium falciparum [1]): 50.1 nM
- EC50 [2]: > 44000 nM
- EC50 (Plasmodium falciparum [3]): 49.6 nM
- EC50 (Plasmodium falciparum [4]): 110 nM
- EC50 (Leishmania major): > 18800 nM
- EC50 [5]: > 44000 nM
- EC50 [6]: > 44000 nM
- EC50 (Toxoplasma gondii): > 24100 nM
- EC50 [7]: > 44000 nM
- EC50 (Plasmodium falciparum [8]): 123 nM
- EC50 (Plasmodium falciparum [9]): 105 nM
- EC50 (Plasmodium falciparum [10]): 91.3 nM
- EC50 (Plasmodium falciparum [11]): 90 nM
- EC50 (Plasmodium falciparum [12]): 132 nM
- EC50 (Plasmodium falciparum [13]): 51.8 nM

SMILES: CC(C)(C)C(=O)N1CCN(c2ccc([N+](=O)[O-])c(NC3CC3)c2)CC1
- EC50 (Trypanosoma brucei): 21300 nM
- EC50 (Plasmodium falciparum [1]): 670 nM
- EC50 [2]: > 43400 nM
- EC50 (Plasmodium falciparum [3]): 480 nM
- EC50 (Plasmodium falciparum [4]): 1070 nM
- EC50 (Leishmania major): > 18600 nM
- EC50 [5]: > 43400 nM
- EC50 [6]: > 43400 nM
- EC50 (Toxoplasma gondii): > 23800 nM
- EC50 [7]: > 43400 nM
- EC50 (Plasmodium falciparum [8]): 1050 nM
- EC50 (Plasmodium falciparum [9]): 1240 nM
- EC50 (Plasmodium falciparum [10]): 1360 nM
- EC50 (Plasmodium falciparum [11]): 1240 nM
- EC50 (Plasmodium falciparum [12]): 1150 nM
- EC50 (Plasmodium falciparum [13]): 642 nM

SMILES: CC(=O)N(C1=C(N(C)C)C(=O)c2ccccc2C1=O)c1ccc(F)cc1
- EC50 (Trypanosoma brucei): 571 nM
- EC50 (Plasmodium falciparum [1]): 68.5 nM
- EC50 [2]: 284 nM
- EC50 (Plasmodium falciparum [3]): 77.3 nM
- EC50 (Plasmodium falciparum [4]): 15.2 nM
- EC50 (Leishmania major): > 13700 nM
- EC50 [5]: 3830 nM
- EC50 [6]: 7540 nM
- EC50 (Toxoplasma gondii): 630 nM
- EC50 [7]: 712 nM
- EC50 (Plasmodium falciparum [8]): 12.5 nM
- EC50 (Plasmodium falciparum [9]): 12.1 nM
- EC50 (Plasmodium falciparum [10]): 17.6 nM
- EC50 (Plasmodium falciparum [11]): 29.7 nM
- EC50 (Plasmodium falciparum [12]): 11.9 nM
- EC50 (Plasmodium falciparum [13]): 144 nM

SMILES: CCc1ccc(S(=O)(=O)NC2=C/C(=N\c3ccccc3)C(=O)c3ccccc32)cc1
- EC50 (Trypanosoma brucei): 1460 nM
- EC50 (Plasmodium falciparum [1]): 557 nM
- EC50 [2]: 2660 nM
- EC50 (Plasmodium falciparum [3]): 484 nM
- EC50 (Plasmodium falciparum [4]): 276 nM
- EC50 (Leishmania major): > 13200 nM
- EC50 [5]: 5650 nM
- EC50 [6]: 5210 nM
- EC50 (Toxoplasma gondii): > 16900 nM
- EC50 [7]: 4290 nM
- EC50 (Plasmodium falciparum [8]): 575 nM
- EC50 (Plasmodium falciparum [9]): 284 nM
- EC50 (Plasmodium falciparum [10]): 373 nM
- EC50 (Plasmodium falciparum [11]): 340 nM
- EC50 (Plasmodium falciparum [12]): 404 nM
- EC50 (Plasmodium falciparum [13]): 472 nM

SMILES: CCOC(=O)C1=C(C)N=c2s/c(=C/c3ccccc3O)c(=O)n2C1c1ccccc1 (centres undefined)
- EC50 (Trypanosoma brucei): 6970 nM
- EC50 (Plasmodium falciparum [1]): > 15000 nM
- EC50 [2]: > 36600 nM
- EC50 (Plasmodium falciparum [3]): 2210 nM
- EC50 (Plasmodium falciparum [4]): 343 nM
- EC50 (Leishmania major): > 15700 nM
- EC50 [5]: > 36600 nM
- EC50 [6]: > 36600 nM
- EC50 (Toxoplasma gondii): > 20100 nM
- EC50 [7]: > 36600 nM
- EC50 (Plasmodium falciparum [8]): 2180 nM
- EC50 (Plasmodium falciparum [9]): 317 nM
- EC50 (Plasmodium falciparum [10]): 486 nM
- EC50 (Plasmodium falciparum [11]): 513 nM
- EC50 (Plasmodium falciparum [12]): > 9410 nM
- EC50 (Plasmodium falciparum [13]): 390 nM

SMILES: CCn1nc(-c2ccc(C(F)(F)F)cc2)nc2c(=O)n(C)c(=O)nc1-2
- EC50 (Trypanosoma brucei): > 48000 nM
- EC50 (Plasmodium falciparum [1]): 779 nM
- EC50 [2]: > 50100 nM
- EC50 (Plasmodium falciparum [3]): 90.4 nM
- EC50 (Plasmodium falciparum [4]): 246 nM
- EC50 (Leishmania major): > 21400 nM
- EC50 [5]: > 50100 nM
- EC50 [6]: > 50100 nM
- EC50 (Toxoplasma gondii): > 27400 nM
- EC50 [7]: 2870 nM
- EC50 (Plasmodium falciparum [8]): 4550 nM
- EC50 (Plasmodium falciparum [9]): 402 nM
- EC50 (Plasmodium falciparum [10]): 613 nM
- EC50 (Plasmodium falciparum [11]): 1300 nM
- EC50 (Plasmodium falciparum [12]): 225 nM
- EC50 (Plasmodium falciparum [13]): 1370 nM

SMILES: Cn1c(=O)c2c(-c3ccc(C(C)(C)C)cc3)n(-c3cc(Cl)ccc3O)cc2n(C)c1=O
- EC50 (Trypanosoma brucei): 6750 nM
- EC50 (Plasmodium falciparum [1]): 1140 nM
- EC50 [2]: > 39500 nM
- EC50 (Plasmodium falciparum [3]): 780 nM
- EC50 (Plasmodium falciparum [4]): > 10200 nM
- EC50 (Leishmania major): > 16900 nM
- EC50 [5]: > 39500 nM
- EC50 [6]: > 39500 nM
- EC50 (Toxoplasma gondii): > 21700 nM
- EC50 [7]: > 39500 nM
- EC50 (Plasmodium falciparum [8]): 1270 nM
- EC50 (Plasmodium falciparum [9]): > 10200 nM
- EC50 (Plasmodium falciparum [10]): 982 nM
- EC50 (Plasmodium falciparum [11]): 976 nM
- EC50 (Plasmodium falciparum [12]): 988 nM
- EC50 (Plasmodium falciparum [13]): 1220 nM

SMILES: O=C1C(Nc2ccc(Br)cc2)=C(n2nnc3ccccc32)C(=O)c2ccccc21
- EC50 (Trypanosoma brucei): 1310 nM
- EC50 (Plasmodium falciparum [1]): 28.2 nM
- EC50 [2]: > 24800 nM
- EC50 (Plasmodium falciparum [3]): > 6370 nM
- EC50 (Plasmodium falciparum [4]): 24.5 nM
- EC50 (Leishmania major): > 10600 nM
- EC50 [5]: > 24800 nM
- EC50 [6]: > 24800 nM
- EC50 (Toxoplasma gondii): > 13600 nM
- EC50 [7]: > 24800 nM
- EC50 (Plasmodium falciparum [8]): 590 nM
- EC50 (Plasmodium falciparum [9]): 60.2 nM
- EC50 (Plasmodium falciparum [10]): 59.3 nM
- EC50 (Plasmodium falciparum [11]): 80.1 nM
- EC50 (Plasmodium falciparum [12]): 32.6 nM
- EC50 (Plasmodium falciparum [13]): 21.6 nM

SMILES: Oc1ccc(Br)cc1CN1CCN(Cc2ccccc2F)CC1
- EC50 (Trypanosoma brucei): 27200 nM
- EC50 (Plasmodium falciparum [1]): 719 nM
- EC50 [2]: > 36100 nM
- EC50 (Plasmodium falciparum [3]): 1610 nM
- EC50 (Plasmodium falciparum [4]): 745 nM
- EC50 (Leishmania major): > 15500 nM
- EC50 [5]: > 36100 nM
- EC50 [6]: > 36100 nM
- EC50 (Toxoplasma gondii): > 19800 nM
- EC50 [7]: > 36100 nM
- EC50 (Plasmodium falciparum [8]): 1790 nM
- EC50 (Plasmodium falciparum [9]): 2060 nM
- EC50 (Plasmodium falciparum [10]): 3660 nM
- EC50 (Plasmodium falciparum [11]): 2770 nM
- EC50 (Plasmodium falciparum [12]): 936 nM
- EC50 (Plasmodium falciparum [13]): 334 nM

Reference: ChEMBL document CHEMBL1154198, “Chemical genetics of Plasmodium falciparum” (Nature, 2010)
